According to ChEMBL document CHEMBL1143703, “Linear TMC-95-based proteasome inhibitors” (J Med Chem, 2007):
Residues, ends and D or L forms follow the SMILES beside them. *: point of attachment. Cbz = O=C(OCc1ccccc1)*; Boc = CC(C)(C)OC(=O)*; NHBn = c1ccc(CN*)cc1; NHPh = c1ccc(N*)cc1; Bn = c1ccc(C*)cc1

Assays:
Oryctolagus cuniculus [1] = organism: Oryctolagus cuniculus; assay: Inhibition of chymotrypsin-like activity of rabbit reticulocyte 20S proteasome at 100 uM
Oryctolagus cuniculus [2] = organism: Oryctolagus cuniculus; assay: Inhibition of post acid activity of rabbit reticulocyte 20S proteasome at 100 uM
Oryctolagus cuniculus [3] = organism: Oryctolagus cuniculus; assay: Activation of trypsin-like activity of rabbit reticulocyte 20S proteasome relative to control
Summary of the method: (§1)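 Trypsin-like site: proteasome exposed to 0.1-100 µM compound, fluorogenic substrate hydrolysis read 1 h at 37 °C in pH 7.5 20 mM Tris, 1 mM DTT, 10% glycerol without SDS; 3% DMSO final. Initial rates relative to untreated control: >100% expressed as activation factor, <100% as inhibition; Ki via Vi/V0 = 1/(1+[I]/Ki(app)) or IC50 = Ki(1+[S]/Km).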

[4] = Inhibition of chymotrypsin-like activity of rabbit reticulocyte 20S proteasome; parameters: species or system Oryctolagus cuniculus
[5] = Inhibition of post acid activity of rabbit reticulocyte 20S proteasome; parameters: species or system Oryctolagus cuniculus
[6] = Inhibition of trypsin-like activity of rabbit reticulocyte 20S proteasome; parameters: species or system Oryctolagus cuniculus; summary of the method: as §1
Oryctolagus cuniculus [7] = organism: Oryctolagus cuniculus; assay: Inhibition of trypsin-like activity of rabbit reticulocyte 20S proteasome at 100 uM; summary of the method: as §1

SMILES	inhibition (Oryctolagus cuniculus [1]) [%]	inhibition (Oryctolagus cuniculus [2]) [%]	Fold change (Oryctolagus cuniculus [3])	Ki [4] [µM]	Ki [5] [µM]	Ki [6] [µM]	inhibition (Oryctolagus cuniculus [7]) [%]
CCOC(=O)[C@@H](Cc1c[nH]c2c(-c3ccc(C[C@H](NC(=O)OC(C)(C)C)C(=O)N[C@H](CC(C)C)C(=O)OC)cc3OCc3ccccc3)cccc12)NC(=O)OCc1ccccc1	< 20	20	1.4	> 100	> 100		
CC(C)(C)OC(=O)N[C@@H](Cc1ccc(OCc2ccccc2)cc1)C(=O)N[C@@H](CCCN(C(=N)NC(=O)OCc1ccccc1)C(=O)OCc1ccccc1)C(=O)N[C@@H](Cc1c[nH]c2ccccc12)C(=O)NCc1ccccc1	< 20	< 20	1.9	> 100	> 100		
CC(C)(C)OC(=O)N[C@@H](Cc1ccc(OCc2ccccc2)cc1)C(=O)NCC(=O)N[C@@H](Cc1c[nH]c2ccccc12)C(=O)NCc1ccccc1 (Boc-Tyr(Bn)-Gly-Trp-NHBn)	< 20		1.7	> 100	31.5		
CC(C)C[C@H](NC(=O)[C@H](Cc1ccc(OCc2ccccc2)cc1)NC(=O)OC(C)(C)C)C(=O)N[C@@H](Cc1c[nH]c2ccccc12)C(=O)NCCCCNC(=O)OC(C)(C)C			2.3	81.8	31.5		
CNC(=O)[C@@H](Cc1c[nH]c2c(-c3ccc(C[C@H](NC(=O)OC(C)(C)C)C(=O)N[C@H](CC(C)C)C(=O)OC)cc3OCc3ccccc3)cccc12)NC(=O)OCc1ccccc1	< 20	< 20		> 100	> 100	69	
CC(C)(C)OC(=O)N[C@@H](Cc1ccc(O)cc1)C(=O)N[C@@H](CCCNC(=N)N)C(=O)N[C@@H](Cc1c[nH]c2ccccc12)C(=O)NCc1ccccc1 (Boc-Tyr-Arg-Trp-NHBn)				1.2	0.6	3.9	
COC(=O)[C@@H]1Cc2c[nH]c3c(cccc23)-c2ccc(cc2OCc2ccccc2)C[C@H](NC(=O)OC(C)(C)C)C(=O)N[C@@H](CC(C)C)C(=O)N1	< 20	< 20	1.4	> 100	> 100		
COC(=O)[C@H](Cc1c[nH]c2c(Br)cccc12)NC(=O)[C@H](CC(N)=O)NC(=O)[C@H](Cc1ccc(OCc2ccccc2)c(I)c1)NC(=O)OC(C)(C)C				14.1	55.4	> 100	< 20
NCCCC[C@H](NC(=O)[C@@H](N)Cc1ccc(OCc2ccccc2)cc1)C(=O)N[C@@H](Cc1c[nH]c2ccccc12)C(=O)Nc1ccc(O)cc1		< 20		0.85	> 100	0.98	
CC(C)(C)OC(=O)NCCCC[C@H](NC(=O)[C@H](Cc1ccc(OCc2ccccc2)cc1)NC(=O)OC(C)(C)C)C(=O)N[C@@H](Cc1c[nH]c2ccccc12)C(=O)Nc1ccc(O)cc1		< 20		65.7	> 100	> 100	
CC(C)C[C@H](NC(=O)[C@H](Cc1ccc(OCc2ccccc2)cc1)NC(=O)OC(C)(C)C)C(=O)N[C@@H](Cc1c[nH]c2ccccc12)C(=O)Nc1ccccc1 (Boc-Tyr(Bn)-Leu-Trp-NHPh)	< 20	< 20	1.9	> 100	> 100		
CC(C)(C)OC(=O)NCCCC[C@H](NC(=O)[C@H](Cc1ccc(OCc2ccccc2)cc1)NC(=O)OC(C)(C)C)C(=O)N[C@@H](Cc1c[nH]c2ccccc12)C(=O)Nc1ccccc1 (Boc-Tyr(Bn)-Lys(Boc)-Trp-NHPh)	< 20	< 20	1.6	> 100	> 100		
CC(C)C[C@@H](C=O)NC(=O)[C@H](CC(C)C)NC(=O)[C@H](CC(C)C)NC(=O)OCc1ccccc1 [MG-132] (Cbz-Leu-Leu-Leu-aldehyde)				0.075	0.67	4.5	
COC(=O)[C@H](Cc1c[nH]c2c(Br)cccc12)NC(=O)[C@H](C)NC(=O)[C@H](Cc1ccc(OC)c(I)c1)NC(=O)OC(C)(C)C				59.3	74	> 100	< 20
COC(=O)[C@H](Cc1c[nH]c2ccccc12)NC(=O)[C@H](C)NC(=O)[C@H](Cc1ccc(OCc2ccccc2)cc1)NC(=O)OC(C)(C)C (Boc-Tyr(Bn)-Ala-Trp-OMe)			9.8	44.8	> 100		
C[C@H](NC(=O)[C@H](Cc1ccc(OCc2ccccc2)cc1)NC(=O)OC(C)(C)C)C(=O)N[C@@H](Cc1c[nH]c2ccccc12)C(=O)NCc1ccccc1 (Boc-Tyr(Bn)-Ala-Trp-NHBn)	< 20		1.7	> 100	55.4		
CC(C)(C)OC(=O)N[C@@H](Cc1ccc(OCc2ccccc2)cc1)C(=O)NCC(=O)N[C@@H](Cc1c[nH]c2ccccc12)C(=O)O (Boc-Tyr(Bn)-Gly-Trp-OH)	< 20	< 20	1.8	> 100	> 100		
CC(C)C[C@H](NC(=O)[C@@H](N)Cc1ccc(OCc2ccccc2)cc1)C(=O)N[C@@H](Cc1c[nH]c2ccccc12)C(=O)NCCCCN				3.69	22.5	0.33	
C[C@H](NC(=O)[C@H](Cc1ccc(O)cc1)NC(=O)OC(C)(C)C)C(=O)N[C@@H](Cc1c[nH]c2ccccc12)C(=O)O (Boc-Tyr-Ala-Trp-OH)	< 20	< 20	6.8	> 100	> 100		
CNC(=O)[C@H](Cc1c[nH]c2c(Br)cccc12)NC(=O)[C@H](C)NC(=O)[C@H](Cc1ccc(OCc2ccccc2)c(I)c1)NC(=O)OC(C)(C)C				59.3	30.2	> 100	< 20
COC(=O)[C@H](Cc1c[nH]c2ccccc12)NC(=O)[C@H](C)NC(=O)[C@H](Cc1ccc(O)cc1)NC(=O)OC(C)(C)C (Boc-Tyr-Ala-Trp-OMe)			6	9.2	8.7		
CNC(=O)[C@@H](Cc1c[nH]c2c(-c3ccc(C[C@H](NC(=O)OC(C)(C)C)C(=O)N[C@H](C)C(=O)OC)cc3OCc3ccccc3)cccc12)NC(=O)OCc1ccccc1	20			> 100	> 100	21.5	
C[C@H](NC(=O)[C@@H](N)Cc1ccc(OCc2ccccc2)cc1)C(=O)N[C@@H](Cc1c[nH]c2ccccc12)C(=O)NCc1ccccc1 (H-Tyr(Bn)-Ala-Trp-NHBn)				0.48	> 100	> 100	
NCCCC[C@H](NC(=O)[C@@H](N)Cc1ccc(OCc2ccccc2)cc1)C(=O)N[C@@H](Cc1c[nH]c2ccccc12)C(=O)NCc1ccccc1 (H-Tyr(Bn)-Lys-Trp-NHBn)		< 20		1.07	> 100	0.32	
COC(=O)[C@H](Cc1c[nH]c2c(Br)cccc12)NC(=O)[C@H](CC(C)C)NC(=O)[C@H](Cc1ccc(OCc2ccccc2)c(I)c1)NC(=O)OC(C)(C)C	< 20	< 20	2	> 100	> 100		
NCCCC[C@H](NC(=O)[C@@H](N)Cc1ccc(OCc2ccccc2)cc1)C(=O)N[C@@H](Cc1c[nH]c2ccccc12)C(=O)Nc1ccccc1 (H-Tyr(Bn)-Lys-Trp-NHPh)		< 20		2.22	> 100	1.12	
C[C@H](NC(=O)[C@H](Cc1ccc(OCc2ccccc2)cc1)NC(=O)OC(C)(C)C)C(=O)N[C@@H](Cc1c[nH]c2ccccc12)C(=O)O (Boc-Tyr(Bn)-Ala-Trp-OH)	< 20	< 20	1.5	> 100	> 100		
CC(C)C[C@H](NC(=O)[C@H](Cc1ccc(OCc2ccccc2)cc1)NC(=O)OC(C)(C)C)C(=O)N[C@@H](Cc1c[nH]c2ccccc12)C(=O)Nc1ccc(O)cc1	< 20		1.6	> 100	96.4		
COC(=O)[C@@H]1Cc2c[nH]c3c(cccc23)-c2ccc(cc2OC)C[C@H](NC(=O)OC(C)(C)C)C(=O)N[C@@H](CC(C)C)C(=O)N1	< 20		1.8	> 100	> 100		
